This is a sample that favours compounds with a hit; in the whole collection about 5.4% have one here.
Ecoli tolC – E. coli tolC mutant growth inhibition; E. coli BW25113 tolC mutant growth, OD615; growth inhibition, % at 10 µM (by protocol); hit rate 2.2% among 65,000; AID 573;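 active means growth inhibition at or above a cutoff equal to the mean over every tested compound plus 3 SD, cut at about 60% in these data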;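 further: growth measured after 20 h incubation at 37 °C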
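Test system: tolC-deleted E. coli BW25113; medium: LB with kanamycin 50 µg/mL; compound: single-point testing at 10 µM; incubation: 20 h compound exposure of bacteria at 37 °C; signal: OD at 615 nm; evaluation: growth inhibition in percent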
PostGolgi ctrl – yeast control strain growth, post-Golgi counter-screen; efflux-deficient yeast background strain, growth absorbance A615, 16 h; inhibition, % at 10 µM; hit rate 5% among 98,000; AID 738
PostGolgi yeast – growth inhibition of a yeast mutant, post-Golgi transport screen; post-Golgi transport phenotypic cell assay; inhibition, % at 10 µM; hit rate 0.9% among 98,000;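 further: yeast cells grown in 1536-well plates; yeast grown about 18 h at 30C before absorbance read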
PLAP activator – human PLAP activation | P05187 | AID 696 | hit rate 1.2% among 96,000 | activation fold at 20 µM | purified PLAP enzyme, luminescent substrate read-out; stronger effect = higher value; in the data active means activation fold above about 2
HePTP inh – human HePTP phosphatase inhibition. hit rate 0.64% among 110,000. P35236. recombinant HePTP phosphatase activity, OD absorbance. AID 521. inhibition, % at 20 µM; in the data active means inhibition above about 50%;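 further: plate controls were vehicle for no effect and reference inhibitor for full effect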
Target sequence (P35236 whole entry, looked up): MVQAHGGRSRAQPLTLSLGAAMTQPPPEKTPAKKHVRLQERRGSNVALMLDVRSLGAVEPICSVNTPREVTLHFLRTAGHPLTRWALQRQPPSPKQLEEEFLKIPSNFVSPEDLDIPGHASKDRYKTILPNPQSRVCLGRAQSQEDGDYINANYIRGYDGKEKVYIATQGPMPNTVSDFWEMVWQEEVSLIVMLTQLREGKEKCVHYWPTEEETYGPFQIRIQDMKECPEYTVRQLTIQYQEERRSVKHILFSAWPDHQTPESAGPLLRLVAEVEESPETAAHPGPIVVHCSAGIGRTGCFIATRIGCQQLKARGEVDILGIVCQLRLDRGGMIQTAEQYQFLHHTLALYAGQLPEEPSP
Ecoli WT expand – growth inhibitors of E. coli BW25113 wild type | AID 710 | OD600 absorbance | growth inhibition, % at 100 µM | hit rate 0.15% among 98,000;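 active means growth inhibition above about 50% at one test dose, limit read from the data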;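 further: growth measured after 20 h incubation at 37 °C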
The depositor's hits bear a star; . = no result shown; ! = not active in a repeat. Unless noted, no stated cut-off is given here; in the data, active means inhibition above about 30%; inactive means the rest.

SMILES | Ecoli tolC | PostGolgi ctrl | PostGolgi yeast | PLAP activator | HePTP inh | Ecoli WT expand
COc1ccc(OC)c(-c2cc(C(=O)Nc3c(C)nn(Cc4ccccc4)c3C)no2)c1 | -11.1 | 37.7* | 9.4 | 1 | 10.6 | -2.0
COCCNC(=O)CN(CC1CCCO1)C(=O)CCC(=O)Nc1ccccn1 (stereo not given) | 4.7 | 6.7 | 3.2 | 1.1 | -9.3 | 3.0
O=C(CSc1nc2ccccc2n1Cc1ccccc1)N/N=C/c1ccc([N+](=O)[O-])cc1 | . | . | . | . | 86.2* | .
CCOC(=O)c1[nH]c(C)c(C(=O)NC(C)(C)C)c1C | -16.2 | 31.2* | -4.2 | 1.1 | 4.3 | 5.0
O=C(Nc1ccccc1Sc1ccccc1)C1CCCO1 (stereo not given) | 10.2 | 38.2* | -3.0 | 1.1 | 7.5 | 0.0
COc1ccc(-c2[nH]ncc2-c2ccc(Cl)cc2)c(O)c1 | 97.5* | 49.1* | 14.8 | 2* | 0.3 | 18.0
CCn1c(N2CCN(C(=O)C34CC5CC(CC(C5)C3)C4)CC2)nc2ccccc21 | 64.7* | 19.3 | 16.1 | 1.5 | 5.5 | -2.0
O=[N+]([O-])c1cnc(-c2ccccc2)nc1 | . | . | . | . | 7.9 | .
Cc1c(C#N)c(N)c(C(=O)c2ccc(Br)cc2)n1-c1ccc(Br)cc1 | . | . | . | . | 10.3 | .
CCC(=O)Nc1ccc(N2CCN(Cc3ccccc3)CC2)cc1 | -13.3 | 3.0 | 1.1 | 1.1 | 0.8 | 0.0
Cc1ccc(N2C(=O)c3n[nH]c(C)c3C2c2cccnc2)cc1 (stereo not given) | . | -2.1 | -3.0 | 2.1* | 9.5 | -2.0
N#Cc1c(NC(=O)CO/N=C/c2ccccc2)sc2c1CCCC2 | . | . | . | . | 5.9 | .
c1ccc(Nc2nc(N3CCCCC3)nc(N3CCNCC3)n2)cc1 | -2.9 | 14.6 | 0.8 | 1.5 | 7.6 | 32.0
O=C(/C=C/c1ccccc1)NNC(=O)c1cccnc1 | . | -7.0 | 1.0 | 2* | -12.6 | 3.0
CCOC(=O)c1ccc(NC(=O)CN(c2ccccc2OCC)S(=O)(=O)c2ccccc2)cc1 | . | . | . | . | 103.9* | .
CCOC(=O)Cc1nnc2c(Nc3ccc(Cl)cc3)nc3nonc3n12 | 100.0* | 26.7 | 9.7 | 0.9 | 8.9 | 11.0
c1ccc2[nH]c(CSc3ncnc4c3oc3ccccc34)nc2c1 | 53.8 | 11.2 | 0.3 | 1 | 1.2 | -7.0
CCCCOC(=O)Nc1ccc(C(=O)OCCC)cc1 | 67.3* | 4.6 | 0.3 | 0.7 | 10.3 | 5.0
Cc1ccc(C)c(S(=O)(=O)Nc2ccc(OC(=O)c3ccc(Cl)cc3)cc2)c1 | . | . | . | . | 2.9 | .
Cc1oc(-c2ccccc2F)nc1CN1CCC(C(=O)NC2CCCc3ccccc32)CC1 (stereo not given) | . | 2.6 | -1.5 | 2* | . | 4.0
C=CCc1ccccc1OCC(O)CN1CCN(Cc2ccc3c(c2)OCO3)CC1 (stereo not given) | 8.1 | 45.1* | 99.1* | 1.4 | 14.9 | -4.0
CCCCOC(=O)c1cccc(NC(=O)c2c(-c3ccccc3Cl)noc2C)c1 | . | . | . | . | -0.5 | .
Cc1cc(Cl)c(S(=O)(=O)N2CCCCCC2)cc1OCC(=O)NC1CCCCC1 | . | 17.9 | 3.6 | 2* | . | -13.0
CC(C)CCn1c(=S)[nH]c2ncccc2c1=O | -1.9 | 1.0 | -3.4 | 0.9 | -5.3 | -5.0
Cc1cc(C)c(C#N)c(SCS(=O)Cc2ccc(Cl)cc2)n1 (stereo not given) | 49.1 | 37.7* | 8.7 | 1 | 1.5 | -15.0
SMILES | Ecoli tolC | PostGolgi ctrl | PostGolgi yeast | PLAP activator | HePTP inh | Ecoli WT expand
CCCCC(CC)CNC(=O)c1[nH]c(C)c(C(C)=O)c1C (stereo not given) | 62.1* | 8.3 | 19.5 | 1 | -4.9 | 5.0
CCCCN(CC)S(=O)(=O)c1ccc(C(=O)Nc2nnc(-c3ccccc3Cl)o2)cc1 | 100.0* | 5.9 | -8.5 | 1.7 | 9.2 | -2.0
CCOc1ccc(N2C(=O)NC(=O)/C(=C/c3ccc(-c4ccc(C(=O)O)c(Cl)c4)o3)C2=O)cc1 | . | . | . | . | 102.6* | .
COc1ccc(S(=O)(=O)n2cnc3cc(C)c(C)cc32)cc1 | 46.5 | 4.7 | -5.8 | 1.4 | 5.6 | 12.0
CCOC(=O)C1=C(C)NC(=O)NC1c1ccc(OC)cc1 (stereo not given) | . | . | . | . | 5.5 | .
O=C1CC(N2CCN(C/C=C/c3ccccc3)CC2)C(=O)N1c1cc(Cl)cc(Cl)c1 (stereo not given) | . | . | . | . | -3.2 | .
COc1ccc(CN(C(=O)c2ccco2)C2CC(C)N(C)CC2C)cc1 (stereo not given) | -6.2 | 2.6 | 6.5 | 0.9 | 102.3*! | 7.0
CCN(CC)c1nc2cc(OC)ccc2cc1C#N | 34.1 | -3.2 | 38.7* | 1.3 | 10.5 | 4.0
CCN(CC)C(=O)CCc1nc2sc3c(c2c(=O)[nH]1)CCCC3 | . | 3.2 | 0.5 | 1.2 | . | -10.0
CC(=O)Nc1ccc(C2NN=C(c3ccc(C)cc3)S2)cc1 (stereo not given) | . | . | . | . | 2.2 | .
CCOC(=O)c1ccc(N2C(=O)c3n[nH]c(C)c3C2c2cccnc2)cc1 (stereo not given) | -6.5 | 7.2 | 0.2 | 2.3* | 3.7 | 0.0
C=C(C)CN1C(=O)C(O)(CC(=O)c2ccc3c(c2)OCCO3)c2ccccc21 (stereo not given) | 16.3 | 41.2* | -9.7 | 1.1 | 3.7 | 3.0
Nc1ccc(Oc2ccc3nc(-c4ccccc4)c(-c4ccccc4)nc3c2)cc1 | . | 56.1* | 102.9* | 0.9 | . | -2.0
COC(=O)C1=C(C)N(C)C(C)=C(C(=O)OC)C1c1cccc(Oc2ccccc2)c1 | . | . | . | . | 6.7 | .
Cc1cc(NC(=O)CN2C(=O)NC(Cc3ccccc3)C2=O)no1 (stereo not given) | . | 7.2 | -3.0 | 0.7 | . | 2.0
O=C(CN1CCC(NC(=O)Nc2ccccc2-c2ccccc2)CC1)NCc1ccco1 | 4.3 | -3.9 | -2.6 | 2.2* | 7.1 | 7.0
CCC(C)NC(=O)CN(c1cccc(Br)c1)S(=O)(=O)c1ccccc1 (stereo not given) | . | . | . | . | -11.9 | .
CC(=O)c1cccc(NC(=O)C2CCN(S(=O)(=O)c3ccccc3)CC2)c1 | . | 33.5* | -4.3 | 0.8 | . | 3.0
O=C1c2ccccc2C(=O)c2c(NCc3cccnc3)cccc21 | . | 33.6* | -1.7 | 1 | . | 1.0
CCCCCOC(=O)C1=C(C)NC(=O)NC1c1ccc(Br)cc1 (stereo not given) | . | . | . | . | -13.3 | .
O=C(CSCc1ccccc1)NNC(=S)Nc1cccc(Cl)c1Cl | . | 31.4* | -6.7 | 1 | . | 7.0
NC(N)=N/N=C/c1ccc(OCc2ccccc2Cl)cc1 | . | 36.2* | 10.9 | 1.1 | . | 99.0*
CC(C)CN1C(=O)/C(=C/c2ccc(C(C)(C)C)cc2)SC1=S | . | . | . | . | 0.3 | .
Cc1nnc(NC(=O)c2cc(C(F)(F)F)cc(C(F)(F)F)c2)s1 | . | . | . | . | -9.1 | .
COC(=O)C1=C(CSCc2ccccc2)NC(=O)NC1c1cc(C)ccc1C (stereo not given) | . | 8.1 | -24.1 | 0.8 | . | -4.0
SMILES | Ecoli tolC | PostGolgi ctrl | PostGolgi yeast | PLAP activator | HePTP inh | Ecoli WT expand
Cc1cc(C(F)F)n2ncc(C(=O)NCCc3ccc(Cl)cc3)c2n1 | . | 49.3* | 2.7 | 1.2 | . | 7.0
CCCOC(=O)c1ccc(NC(=O)OC)cc1 | . | . | . | . | 1.5 | .
CCN(C(=O)c1cnc(N2CCN(c3ncccn3)CC2)c2ccccc12)c1cccc(Cl)c1 | 21.8 | 12.6 | 2.4 | 1.3 | -1.7 | -11.0
COc1ccc(OC)c(-n2c(O)c(C=Nc3ccc4c(c3)OCO4)c(=O)[nH]c2=O)c1 | . | . | . | . | -7.9 | .
O=C(Nc1nnc(-c2ccc3c(c2)CCCC3)o1)c1ccccc1 | . | 11.4 | 100.0* | 1.2 | . | 25.0
CC(C)C(c1nnnn1Cc1ccc2c(c1)OCO2)N1CCN(c2ccccc2)CC1 (stereo not given) | -13.7 | 19.1 | -3.2 | 0.9 | 5.4 | 5.0
COC(=O)C1=C(C)NC2=C(C(=O)CC(C)(C)C2)C1c1cccs1 (stereo not given) | . | . | . | . | 3.2 | .
Cc1nn(-c2ccc(Cl)c(Cl)c2)c(=O)c2ccccc12 | . | 48.8* | -0.8 | 1.1 | . | 2.0

Screening data: PubChem, several laboratories
